Laboratory results from article PMC9328817 (Journal of Food and Drug Analysis, 2016).
Where a SMILES comes first, the peptide text is derived from it.

B1: lactoferrin: iron-binding multifunctional protein in camel milk (protein, UniProt Q9TUM0 20-708, looked up)
Lactotransferrin: ASKKSVRWCTTSPAESSKCAQWQRRMKKVRGPSVTCVKKTSRFECIQAISTEKADAVTLDGGLVYDAGLDPYKLRPIAAEVYGTENNPQTHYYAVAIAKKGTNFQLNQLQGLKSCHTGLGRSAGWNIPMGLLRPFLDWTGPPEPLQKAVAKFFSASCVPCVDGKEYPNLCQLCAGTGENKCACSSQEPYFGYSGAFKCLQDGAGDVAFVKDSTVFESLPAKADRDQYELLCPNNTRKPVDAFQECHLARVPSHAVVARSVNGKEDLIWKLLVKAQEKFGRGKPSGFQLFGSPAGQKDLLFKDSALGLLRISSKIDSGLYLGSNYITAIRGLRETAAEVELRRAQVVWCAVGSDEQLKCQEWSRQSNQSVVCATASTTEDCIALVLKGEADALSLDGGYIYIAGKCGLVPVLAESQQSPESSGLDCVHRPVKGYLAVAVVRKANDKITWNSLRGKKSCHTAVDRTAGWNIPMGLLSKNTDSCRFDEFLSQSCAPGSDPRSKLCALCAGNEEGQNKCVPNSSERYYGYTGAFRCLAENVGDVAFVKDVTVLDNTDGKNTEQWAKDLKLGDFELLCLNGTRKPVTEAESCHLAVAPNHAVVSRIDKVAHLEQVLLRQQAHFGRNGRDCPGKFCLFQSKTKNLLFNDNTECLAKLQGKTTYEEYLGPQYVTAIAKLRRCSTSPLLEACAFLMR

Assays:
HepG2 cells = test: MTT viability assay; type: cell-based; details: for Inhibitory effect on the growth of HepG2 cancer cells (in words): 0-1 mg/mL; for Growth inhibition of HepG2 cells: highest concentration tested 1 mg/mL, 24, 48 and 72 hours
Procedure, shortened: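 HepG2 cells were grown in DMEM with 10% FBS, L-glutamine and 1% penicillin/streptomycin at 37°C, humidified, 5% CO2, and treated in log phase at 80% confluence. After seeding and 24 h incubation, cells received peptides at 0–1 mg/mL for 24, 48 or 72 h. MTT was added (4 h, dark, 37°C), DMSO was added, and A570 was read against untreated cells.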

cancer cell growth = details: cited from earlier work

| Molecule | Inhibitory effect on the growth of HepG2 cancer cells (in words) (HepG2 cells) | Growth inhibition of HepG2 cells (HepG2 cells) | Reduction of cancer cell growth (cancer cell growth) |
| --- | --- | --- | --- |
| CC(C)C[C@H](NC(=O)CNC(=O)[C@@H](N)CCCNC(=N)N)C(=O)N[C@@H](Cc1c[nH]cn1)C(=O)N1CCC[C@H]1C(=O)N[C@H](C(=O)N1CCC[C@H]1C(=O)N[C@@H](CCC(N)=O)C(=O)O)C(C)C [RQ-8] (H-RGLHPVPQ-OH) | no significant inhibitory effects | about 20% |  |
| CC(C)C[C@H](NC(=O)[C@H](CCC(N)=O)NC(=O)[C@H](CC(=O)O)NC(=O)[C@H](CCC(N)=O)NC(=O)[C@H](CCC(N)=O)NC(=O)[C@H](CCC(=O)O)NC(=O)[C@H](CC(=O)O)NC(=O)[C@H](CCC(=O)O)NC(=O)[C@@H](NC(=O)[C@H](CCC(N)=O)NC(=O)[C@H](CCC(N)=O)NC(=O)[C@H](CCC(N)=O)NC(=O)[C@H](CCC(=O)O)NC(=O)[C@H](CCC(=O)O)NC(=O)[C@@H](N)CC(C)C)[C@@H](C)O)C(=O)O [LL-15] (H-LEEQQQTEDEQQDQL-OH) | no significant inhibitory effects | about 20% |  |
| CC(C)C[C@H](NC(=O)[C@H](CCCNC(=N)N)NC(=O)[C@H](Cc1c[nH]cn1)NC(=O)[C@H](CC(C)C)NC(=O)[C@H](CCC(=O)O)NC(=O)[C@H](CCC(=O)O)NC(=O)[C@H](CC(C)C)NC(=O)[C@@H](N)Cc1ccc(O)cc1)C(=O)N[C@@H](CC(N)=O)C(=O)N[C@@H](C)C(=O)NCC(=O)N[C@@H](Cc1ccc(O)cc1)C(=O)O [YY-11] (H-YLEELHRLNAGY-OH) | no significant inhibitory effects | about 20% |  |
| B1 |  |  | 56% |
